Data set [1] has as its system PC-12. The data set is described as follows: Neuroprotective activity against H2O2-induced damage in rat PC12 cells assessed as cell viability at 5 uM preincubated for 3 hrs followed by H2O2 challenge measured after 5 hrs by MTT assay. It is filed as functional, cell-based. In outline: (§1)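 PC12 cells in high-glucose DMEM with 10% FBS, 5% horse serum and antibiotics, 37 °C, 5% CO₂, seeded at 4 × 10⁵ cells mL⁻¹. Pretreated 3 h with compounds (DMSO, diluted in medium), then challenged with H₂O₂ at final 500 μM for 5 h. MTT absorbance at 570 nm; viability relative to untreated cells (100%); mean ± SD, n = 3.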

Data set [2] can be described thus: Antineuroinflammatory activity in mouse BV2 cells assessed as inhibition of LPS-induced nitric oxide production preincubated for 3 hrs followed by LPS challenge measured after 24 hrs by Griess assay. Format: functional, cell-based. Particulars: BV-2. In outline: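 BV2 microglia grown in high-glucose DMEM with 10% FBS and penicillin/streptomycin, 5% CO₂, 37 °C. Seeded at 4 × 10⁵ cells mL⁻¹. Compounds in DMSO, diluted in medium, added for 3 h before LPS (final 100 nM). Nitrite in medium read with an NO assay kit at 540 nm after 24 h. Inhibition calculated against the LPS-only and normal controls. IC50 obtained by linear regression.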

In data set [3] the test system is PC-12. Kind of data set: Neuroprotective activity against 6-OHDA-induced damage in rat PC12 cells assessed as cell viability at 40 uM preincubated for 3 hrs followed by 6-OHDA challenge measured after 48 hrs by MTT assay. Format: functional, cell-based. In outline: (§2)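 PC12 cells grown in high-glucose DMEM with 10% FBS, 5% horse serum and penicillin/streptomycin, 5% CO₂, 37 °C. Seeded at 4 × 10⁵ cells mL⁻¹. Compounds (DMSO stock diluted in medium) applied for 3 h, then 6-OHDA at final 400 μM for 48 h. MTT read at 570 nm; viability given as % of untreated cells; mean ± SD, n = 3.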

Data set [4] in a line: Cytotoxicity against mouse BV2 cells assessed as cell viability by MTT assay. Format: cell-based, BV-2. Also noted: concentration or dose not given beside the values. To be noted: read-out: Activity.
The test system of data set [5] is Radical scavenging activity. Kind of data set: Antioxidant activity assessed as DPPH free radical scavenging effect after 30 mins by spectrophotometric analysis. It is filed as functional. In outline:
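Compounds and DPPH both in ethanol; equal volumes of test solution and 0.2 mM DPPH solution mixed; control was ethanol plus DPPH. Tested over 1−50 μM. Inhibition % = (A₀ − A_c)/A₀ × 100; IC50 by linear regression. Triplicate wells, three independent runs; vitamin C as reference.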

Data set [6] in a line: Permeability of the compound at 5 mg/mL after 18 hrs by PAMPA. Format: physicochemical. To be noted: read-out: permeability.
Data set [7] concerns PC-12. Kind of data set: Neuroprotective activity against 6-OHDA-induced damage in rat PC12 cells assessed as cell viability at 5 to 10 uM preincubated for 3 hrs followed by 6-OHDA challenge measured after 48 hrs by MTT assay. Format: functional, cell-based. In outline: as §2
Data set [8] has as its system PC-12. Kind of data set: Neuroprotective activity against H2O2-induced damage in rat PC12 cells assessed as cell viability at 2.5 uM preincubated for 3 hrs followed by H2O2 challenge measured after 5 hrs by MTT assay. Format: functional, cell-based. In outline: as §1

SMILES strings stand for the structures. Activity calls are given as the source filed them. The rule behind the calls is not given here.

As for `COc1ccc(C[S+]([O-])/C=C/c2ccc(O)c(O)c2)cc1` (stereo unspecified), the result in the data set with PC-12 [1] and in the data set with PC-12 [3] was Active. Besides, the IC50 in data set [2] stood at 33 µM; in data set [5], 11.5 µM. The viability in data set [4] was greater than 90%. Also, the Papp at 18 h, 5 mg/mL in data set [6] amounted to 4.3 ×10⁻⁶ cm/s.

Turning to `[O-][S+](/C=C/c1ccc(O)c(O)c1)Cc1ccc(Cl)cc1` (stereo unspecified), the result in the data set with PC-12 [1] and in the data set on PC-12 [3] was Active. Further, the IC50 in data set [2] was determined as 14 µM; in data set [5] it was 8.1 µM. The viability in data set [4] is greater than 90%. In data set [6], the Papp at 18 h, 5 mg/mL stood at 4.1 ×10⁻⁶ cm/s.

As for `[O-][S+](/C=C/c1ccc(O)c(O)c1)Cc1ccccc1` (stereo unspecified), the outcome in the data set on PC-12 [1] and in the data set with PC-12 [3] was Active. For the same compound, the IC50 was 50.3 µM in data set [2] and 14.7 µM in data set [5]. For the same compound, the viability in data set [4] is greater than 90%. For the same compound, in data set [6], the Papp at 18 h, 5 mg/mL is 4.9 ×10⁻⁶ cm/s.

For `[O-][S+](/C=C/c1ccc(O)c(O)c1)CCCCc1ccccc1` (stereo unspecified), the IC50 worked out at 36.8 µM in data set [2] and 16.2 µM in data set [5]. For the same compound, the result with PC-12 [3] was Active. Moreover, the viability in data set [4] is greater than 90%. Besides, the Papp at 18 h, 5 mg/mL in data set [6] worked out at 4.5 ×10⁻⁶ cm/s.

Consider `O=S(=O)(/C=C/c1ccc(O)c(O)c1)CCCCc1ccccc1`, for which the IC50 was 19.8 µM in data set [2] and 17.2 µM in data set [5]. In the data set with PC-12 [3], the outcome was Active. Besides, the viability in data set [4] was greater than 90%. In addition, the Papp at 18 h, 5 mg/mL in data set [6] was 4.1 ×10⁻⁶ cm/s.

As to `O=C(/C=C/c1ccc(O)c(O)c1)OCCc1ccccc1`, the outcome in the data set with PC-12 [1], in the data set with PC-12 [3], in the data set with PC-12 [7] and with PC-12 [8] was Active.

For the compound `O=S(=O)(/C=C/c1ccc(O)c(O)c1)CCCc1ccccc1`, the outcome in the data set on PC-12 [1], in the data set on PC-12 [3] and with PC-12 [8] was Active. The half-maximal inhibitory concentration (IC50) in data set [2] turned out to be 10.5 µM; in data set [5], 9.9 µM. In data set [4], the viability is greater than 90%. In addition, in data set [6], the Papp at 18 h, 5 mg/mL is 4.1 ×10⁻⁶ cm/s.

For the compound `O=S(=O)(/C=C/c1ccc(O)c(O)c1)CCc1ccccc1`, the outcome with PC-12 [1] and with PC-12 [3] was Active. The IC50 in data set [2] was determined as 30.6 µM; in data set [5] it was 10.5 µM. Further, the viability in data set [4] was greater than 90%. Besides, the Papp at 18 h, 5 mg/mL in data set [6] was determined as 5.7 ×10⁻⁶ cm/s.

Turning to `O=S(=O)(/C=C/c1ccc(O)c(O)c1)Cc1ccccc1`, the result in the data set on PC-12 [1] and in the data set on PC-12 [3] was Active. Moreover, the IC50 is 11.6 µM in data set [2] and 8.1 µM in data set [5]. The viability in data set [4] is greater than 90%. For the same compound, the Papp at 18 h, 5 mg/mL in data set [6] worked out at 10.1 ×10⁻⁶ cm/s.

On to `O=S(=O)(/C=C/c1ccc(O)c(O)c1)Cc1ccc(Cl)cc1`, for which the outcome with PC-12 [1] and in the data set with PC-12 [3] was Active. Besides, the results for the IC50 in data set [2] and in data set [5] were 11.7 µM and 8.8 µM, respectively. In addition, in data set [4], the viability was greater than 90%. Moreover, in data set [6], the Papp at 18 h, 5 mg/mL worked out at 3.3 ×10⁻⁶ cm/s.

As to `[O-][S+](/C=C/c1ccc(O)c(O)c1)CCCc1ccccc1` (stereo unspecified), the result in the data set with PC-12 [1] and in the data set on PC-12 [3] was Active. Also, the half-maximal inhibitory concentration (IC50) worked out at 28.6 µM in data set [2] and 14.4 µM in data set [5]. In addition, the viability in data set [4] is greater than 90%. In addition, the Papp at 18 h, 5 mg/mL in data set [6] was determined as 9.1 ×10⁻⁶ cm/s.

With `O=S(=O)(/C=C/c1ccc(O)c(O)c1)Cc1ccc(C(F)(F)F)cc1`, the outcome in the data set with PC-12 [1], in the data set on PC-12 [3] and in the data set on PC-12 [7] was Active. Further, the IC50 is 15.9 µM in data set [2] and 5.8 µM in data set [5]. Moreover, in data set [4], the viability is greater than 90%. In data set [6], the Papp at 18 h, 5 mg/mL is 4.3 ×10⁻⁶ cm/s.

With `[O-][S+](/C=C/c1ccc(O)c(O)c1)Cc1ccc(C(F)(F)F)cc1` (stereo unspecified), the outcome with PC-12 [1] and with PC-12 [3] was Active. Also, the IC50 in data set [2] was 15.5 µM; in data set [5], 7.8 µM. The viability in data set [4] is greater than 90%. Besides, the Papp at 18 h, 5 mg/mL in data set [6] came to 4.2 ×10⁻⁶ cm/s.

Turning to `CC(C)(C)c1ccc(CS(=O)(=O)/C=C/c2ccc(O)c(O)c2)cc1`, the outcome in the data set with PC-12 [1] and in the data set on PC-12 [8] was Active. Also, the IC50 in data set [2] is 12.6 µM; in data set [5], 9.5 µM. The outcome with PC-12 [3] was inactive. Besides, in data set [4], the viability is greater than 90%. For the same compound, the Papp at 18 h, 5 mg/mL in data set [6] was determined as 4.7 ×10⁻⁶ cm/s.

On to `COc1ccc(CS(=O)(=O)/C=C/c2ccc(O)c(O)c2)cc1`, for which the result in the data set on PC-12 [1] and with PC-12 [3] was Active. For the same compound, the IC50 in data set [2] worked out at 11.9 µM; in data set [5], 9.1 µM. Moreover, in data set [4], the viability was greater than 90%. Besides, in data set [6], the Papp at 18 h, 5 mg/mL was 6.4 ×10⁻⁶ cm/s.

Regarding `[O-][S+](/C=C/c1ccc(O)c(O)c1)CCc1ccccc1` (stereo unspecified), the IC50 in data set [2] amounted to 42.6 µM; in data set [5] it was 11.6 µM. Further, the result in the data set on PC-12 [3] and in the data set with PC-12 [7] was Active. Further, the viability in data set [4] was greater than 90%. Also, in data set [6], the Papp at 18 h, 5 mg/mL stood at 5 ×10⁻⁶ cm/s.

For the compound `CC(C)(C)c1ccc(C[S+]([O-])/C=C/c2ccc(O)c(O)c2)cc1` (stereo unspecified), the result in the data set on PC-12 [1] was Active. Besides, the IC50 is 9.3 µM in data set [2] and 9.9 µM in data set [5]. Further, the outcome with PC-12 [3] was inactive. Also, the viability in data set [4] was greater than 90%. The Papp at 18 h, 5 mg/mL in data set [6] was determined as 5.8 ×10⁻⁶ cm/s.
